Shown are actives, neighbours in structure and some others; about 3.7% of the full set was active somewhere.
Cl transport mod: modulators of human KCC2 chloride dependent transport. Q9H2X9. KCC2 cells, thallium flux FluoZin-2 fluorescence. B-score of Tl+ flux slope (higher = more flux/activation; lower = inhibition) at 10 µM. 2.2% of 190,000 active;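 active = thallium flux slope and its plate-corrected score both differing from the plate sample mean at a set confidence after two filtering rounds, in either direction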;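 also: slope of fluorescence scaled to starting intensity during 10 to 20 s after thallium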
Arbovirus inh: arbovirus infection inhibition | arbovirus infection cell-based antiviral screen | AID 1251 | inhibition, % at 10 µM | 0.37% of 200,000 active; in the data active = inhibition above about 30%
ROMK mod: modulates human ROMK potassium channel activity; Tet-inducible ROMK, thallium flux fluorescence; actives lie on both sides; B-score at 10 µM; AID 1918; 2% of 130,000 active;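 active = signal ratio slope over the read window, or its plate-corrected B-score, at least 3 SD from the plate mean, either direction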;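 also: B-score of the F/F0 ratio slope over 7 to 12 s after thallium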
PKD1 inh: inhibitors of human PKD1 kinase | 0.056% of 200,000 active | PKD1 kinase fluorescence polarization assay | inhibition, % (concentration not given with the values) | Q15139 | AID 797; in the data active = inhibition above about 50%
Target sequence (Q15139 whole entry, looked up): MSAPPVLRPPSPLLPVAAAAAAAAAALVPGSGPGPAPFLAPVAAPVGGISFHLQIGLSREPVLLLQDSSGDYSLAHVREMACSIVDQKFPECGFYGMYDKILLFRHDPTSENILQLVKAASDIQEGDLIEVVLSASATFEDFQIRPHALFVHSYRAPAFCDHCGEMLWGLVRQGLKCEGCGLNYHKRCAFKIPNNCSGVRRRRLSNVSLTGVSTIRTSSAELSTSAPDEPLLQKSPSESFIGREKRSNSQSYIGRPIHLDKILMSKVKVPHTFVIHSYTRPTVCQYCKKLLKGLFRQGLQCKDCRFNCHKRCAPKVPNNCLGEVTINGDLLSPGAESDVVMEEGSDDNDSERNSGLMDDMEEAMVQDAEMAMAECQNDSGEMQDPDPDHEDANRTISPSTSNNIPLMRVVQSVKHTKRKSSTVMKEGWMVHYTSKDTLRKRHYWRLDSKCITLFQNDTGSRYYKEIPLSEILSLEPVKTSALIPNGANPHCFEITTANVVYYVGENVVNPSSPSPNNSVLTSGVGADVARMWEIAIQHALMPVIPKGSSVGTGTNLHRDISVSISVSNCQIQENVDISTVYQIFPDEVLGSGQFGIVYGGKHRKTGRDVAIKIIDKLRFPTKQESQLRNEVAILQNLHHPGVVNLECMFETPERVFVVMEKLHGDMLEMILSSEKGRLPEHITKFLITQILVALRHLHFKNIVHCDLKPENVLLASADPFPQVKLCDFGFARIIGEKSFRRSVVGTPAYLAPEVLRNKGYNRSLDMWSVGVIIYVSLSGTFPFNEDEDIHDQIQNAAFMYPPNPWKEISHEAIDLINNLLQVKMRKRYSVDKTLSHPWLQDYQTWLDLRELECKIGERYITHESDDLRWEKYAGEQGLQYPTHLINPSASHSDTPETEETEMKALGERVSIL
Calpain2 inh: blocks pig calpain II enzyme activity; purified calpain II, fluorogenic peptide substrate, 30 min; inhibition, % at 16 µM; 0.37% of 220,000 active; AID 1236;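 active = inhibition above about 50%, limit read from the data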
Mdm2 ligase inh: inhibitors of human Mdm2 E3 ubiquitin ligase. signal enhancement, % at 5 µM. AID 1230. Q00987. cell-based MDM2 ubiquitination luciferase reporter, 2 h; 0 = plate control, 100 = twice control, blank-subtracted. 0.11% of 210,000 active;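 active = signal enhancement of 30% or more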;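 also: luminescence tracks abundance of the self-degrading MDM2-luciferase fusion protein; higher signal means inhibition of MDM2 E3 ligase activity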
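Material: Stable MDM2–luciferase fusion reporter cells | Amount: 2000 cells seeded into each well | Dosing: One concentration, 5 µM, with 0.2% DMSO | Incubation: 4 h cell settling then 2 h compound exposure, 37 °C | Measured by: Luciferase luminescence | Read-out basis: % enhancement relative to plate controls after blank subtraction | Benchmarks: Control and blank well means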
KCC2 sec1: confirmation of human KCC2 transport modulators. shares compounds with Cl transport mod. HEK293-KCC2, thallium flux, FluoZin2 fluorescence; hits give high values. normalised thallium flux (F/F0 slope) at 10 µM. 15% of 3,700 active. AID 1713;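 active = thallium flux slope above the same plate's solvent-only control mean plus 3 SD; inconclusive = the two replicate wells disagree; inactive = no significant difference from solvent-only control wells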
KCC2 bumet counter: thallium flux persisting under bumetanide in KCC2 cells, counter-screen secondary assay. shares compounds with Cl transport mod. HEK293-KCC2 + bumetanide/ouabain, thallium flux FluoZin2; hits give high values. normalized thallium flux at 10 µM. 49% of 3,700 active;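 active = thallium entry rate above the same plate's blocked-transporter control wells by more than 3 SD; inconclusive = the two repeat wells disagree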;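 also: raw slope of fluorescence over initial fluorescence between 10 and 20 s after thallium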
KCC2 sec2: confirmation of human KCC2 transport modulators; shares compounds with Cl transport mod; HEK293-KCC2, thallium flux FluoZin2 fluorescence; actives lie on both sides; F/F0 rise rate, 10–20 s post-thallium; normalized thallium flux at 10 µM; 23% of 3,700 active; AID 1715;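 active = thallium flux slope more than 3 SD above or below the plate's solvent-only control mean, mostly below; inconclusive = the two repeat wells disagreed; inactive = no significant shift from solvent-only controls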;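 also: raw slope with 0.1% DMSO as baseline and bumetanide as block control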
HEK293 Tl flux: acts in parental HEK cells, KCC2 counter-screen; thallium flux rate (normalised fluorescence) at 10 µM; shares compounds with Cl transport mod; HEK293 parental cells, thallium flux FluoZin2, ouabain; baseline-ratio fluorescence slope, 10–20 s after thallium; AID 1716; 46% of 3,700 active;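 active = thallium flux rate significantly above the same plate's solvent-only control wells, beyond their mean plus 3 SD; inconclusive = the two replicate wells gave conflicting results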
KCC2 ouabain: KCC2 (human) modulation, ouabain retest | shares compounds with Cl transport mod | AID 1717 | HEK293-KCC2, thallium flux FluoZin2 fluorescence; bidirectional: low = inhibitor, high = activator | raw Tl+ flux slope (below DMSO = inhibition, above = activation) at 10 µM | 48% of 3,700 active;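 active = thallium flux slope beyond 3 SD from same-plate DMSO control mean in most replicates, usually higher, sometimes lower; inconclusive = repeat tests gave conflicting results; inactive = no significant difference from controls in most replicates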;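 also: slope of initial-normalized fluorescence between seconds 10 and 20 after thallium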
HEK counter2: parental HEK flux effect, counter-screen 2. shares compounds with Cl transport mod. HEK293 parental, thallium flux FluoZin-2 fluorescence slope. thallium flux slope at 10 µM. 33% of 3,700 active;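 active = thallium flux slope above the same plate's solvent-control mean plus 3 SD in both duplicate wells; inconclusive = duplicate wells that disagreed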;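 also: run without ouabain in cells lacking the KCC2 cotransporter; slope of fluorescence scaled to its starting value between 10 and 20 s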
An asterisk follows results filed as active; u = inconclusive; x = no result given.

SMILES | Cl transport mod | Arbovirus inh | ROMK mod | PKD1 inh | Calpain2 inh | Mdm2 ligase inh | KCC2 sec1 | KCC2 bumet counter | KCC2 sec2 | HEK293 Tl flux | KCC2 ouabain | HEK counter2
COc1cc(/C=C2\CC/C(=C\c3cc(OC)c(OC)c(OC)c3)C2=O)cc(OC)c1OC | 0.079 | 6 | -0.032 | 11 | 1 | 4 | x | x | x | x | x | x
CC(C)(C)NC(=O)C(c1ccncc1)N(C(=O)C1CSC(=O)C1)c1ccccc1 (stereo unspecified) | -0.85 | 3 | -0.61 | 3 | -2 | -2 | x | x | x | x | x | x
O=C(Nc1ccc2[nH]c(=O)[nH]c2c1)c1c(F)c(F)c(F)c(F)c1F | 1.1 | -7 | 0.71 | 3 | -21 | -46 | x | x | x | x | x | x
COc1ccc(-n2c(C)cc(-c3csc(NC(=O)c4ccc(S(=O)(=O)N(C)C)cc4)n3)c2C)cc1 | -0.33 | 5 | 0.097 | -9 | -31 | 6 | x | x | x | x | x | x
Cc1cc(C)c(S(=O)(=O)Nc2cccc3nsnc23)c(C)c1 | 23* | 15 | 0.39 | -6 | 16 | -21 | 0.018* | 0.074* | 0.037 | 0.041* | 0.074* | 0.019*
CN(c1ccc(OCc2nnc(-c3ccccc3)o2)cc1)S(=O)(=O)c1ccccc1 | -4.2* | 5 | -1.2 | -4 | 29 | -3 | 0.017 | u | 0.03 | 0.0057* | 0.014 | 0.0093
Cc1ccc(NC(=S)Nc2ccc(S(=O)(=O)N3CCOCC3)cc2)cc1S(=O)(=O)N1CCOCC1 | 1 | 19 | -0.11 | -5 | -7 | -22 | x | x | x | x | x | x
COc1ccc(N(CC(=O)Nc2cccc(C)c2C)S(=O)(=O)c2c(C)[nH]c(=O)[nH]c2=O)cc1 | -0.11 | x | 1.2 | x | 7 | -11 | x | x | x | x | x | x
Cc1[nH]c(=S)sc1Cc1ccc(F)cc1 | 40* | -5 | 0.32 | -1 | 18 | 3 | 0.0056 | 0.12* | 0.084* | 0.089* | 0.1* | 0.067*
COc1cc([N+](=O)[O-])ccc1NC(=O)CN1CCOCC1 | 1 | 18 | -0.7 | 10 | 9 | -13 | x | x | x | x | x | x
Cc1ccc2nsnc2c1NS(=O)(=O)c1c(C)ccc2nsnc12 | 7.6* | -6 | 0.81 | 5 | 20 | -16 | 0.0064 | 0.028* | 0.035 | 0.02* | 0.029* | 0.019*
S=C1NC2(CCCC2)N=C1c1ccccc1 | 2.3 | -1 | -1.8 | 0 | -18 | 0 | x | x | x | x | x | x
O=C1/C(=C/c2ccccc2O)SC(=S)N1Cc1cccnc1 | 10* | 11 | x | 0 | 21 | -15 | 0.0062 | 0.017* | u | 0.025* | 0.027* | 0.023*
CCSC1=N/C(=C\c2ccccc2)C(=O)N1c1ccc(OC)cc1 | 0.24 | -9 | -0.52 | 0 | -132 | -3 | x | x | x | x | x | x
Cc1sc2ncnc(SC(C)C(=O)N3c4ccccc4Sc4ccccc43)c2c1C (stereo unspecified) | 2 | -4 | x | -3 | -42 | -2 | x | x | x | x | x | x
Cc1ccc(NS(=O)(=O)c2ccc3[nH]c(=O)sc3c2)cc1 | -1.2 | -2 | -0.12 | 3 | 32 | -8 | x | x | x | x | x | x
Cc1cc(-c2nc3ncccc3o2)ccc1NC(=S)NC(=O)c1ccco1 | 10* | 1 | 0.43 | -2 | -68 | -3 | 0.013* | 0.04* | 0.036 | 0.035* | 0.035* | 0.016*
O=C(c1ccc(O)cc1)c1ccc(C(=O)c2ccc(O)cc2)cc1 | 0.72 | -9 | 2.1 | 0 | -6 | -96 | 0.0081 | 0.0074 | 0.027 | 0.0069 | 0.019 | 0.0094
O=C(NCCN1CCOCC1)c1cc2n(n1)C(C(F)(F)F)CC(c1ccc(F)cc1)N2 (stereo unspecified) | x | -6 | -0.0083 | 9 | -29 | 2 | x | x | x | x | x | x
CCOC(=O)c1ccc(N2CN(C3CCCCC3)CNC2=S)cc1 | -0.051 | -8 | 0.3 | -15 | -6 | -2 | 0.0073 | 0.0049 | 0.03 | 0.0085 | 0.019 | 0.012
Cc1ccc(OCCCCn2c(CO)nc3ccccc32)cc1 | -0.57 | 15 | x | -6 | -20 | -39 | x | x | x | x | x | x
O=C(NNC(=O)c1cc(-c2ccccc2)nn1-c1ccccc1)c1ccccc1 | 29* | -26 | 0.072 | 0 | -11 | 7 | 0.0059 | 0.1* | 0.067* | 0.067* | 0.076* | 0.063*
COc1ccc2cc(C(c3nnnn3Cc3ccccc3)N3CCCCCC3)c(=O)[nH]c2c1 (stereo unspecified) | -1.9 | x | x | -5 | x | x | x | x | x | x | x | x
CCOC(=O)N1CCN(C(=O)c2ccccc2NC(=O)COc2ccccc2C)CC1 | -3.3* | 0 | x | 5 | 0 | -10 | 0.0071 | 0.0049 | 0.025* | 0.0082 | 0.018 | 0.01
CCOc1ccc(S(=O)(=O)N2CCN(C)CC2)c(C)c1C | 0.0095 | 6 | -0.39 | -1 | 18 | -18 | x | x | x | x | x | x
SMILES | Cl transport mod | Arbovirus inh | ROMK mod | PKD1 inh | Calpain2 inh | Mdm2 ligase inh | KCC2 sec1 | KCC2 bumet counter | KCC2 sec2 | HEK293 Tl flux | KCC2 ouabain | HEK counter2
COc1cccc(C2=NOC(C(=O)N3CCN(Cc4ccccc4)CC3)C2)c1OC (stereo unspecified) | -4* | -3 | x | 8 | 10 | -16 | 0.0065 | 0.0057 | 0.029 | 0.0062 | 0.016* | u
Cc1oc(-c2ccccc2)nc1CS(=O)CC(=O)N1CCc2ccccc2C1 (stereo unspecified) | x | 11 | x | -2 | -6 | -7 | 0.0054 | u | 0.024* | 0.0073 | u | 0.0097
Cc1cccn2c(=O)c3cc(C(=O)NC(C)c4ccccc4)c(=N)n(CCCn4ccnc4)c3nc12 (stereo unspecified) | 1.2 | x | x | x | -321 | -15 | x | x | x | x | x | x
CCN1CCC(CNCc2cn(-c3ccc(OC)cc3)nc2-c2ccccc2Cl)C1 (stereo unspecified) | 1.4 | -28 | -3.2 | 2 | -19 | 2 | x | x | x | x | x | x
COc1ccc(CNC(=O)C2COc3ccccc3O2)c(OC)c1 (stereo unspecified) | x | -6 | x | -7 | 18 | 13 | 0.01 | 0.0057 | 0.034 | 0.0042 | 0.019 | 0.012
COc1ccc(-n2c(SCC(=O)N3CCN(c4ccccc4)CC3)nc3c(c2=O)SCC3)cc1 | -7.3* | 9 | x | -7 | 8 | -22 | 0.0056 | 0.0039 | 0.024* | u | 0.012* | 0.01
CC(=O)c1cccc(NC(=S)NC(=O)c2ccc(C)cc2Cl)c1 | 21* | -8 | 0.51 | -1 | 28 | -4 | 0.0058 | 0.062* | u | 0.019* | 0.036* | 0.019*
CCCCC(=O)N1C/C=C\C(c2ccc(OC)cc2)N(Cc2ccc(F)cc2)C(=O)C1 (stereo unspecified) | -2.8* | x | x | x | 0 | -3 | 0.0088 | 0.005 | 0.033 | 0.0076 | 0.019 | 0.011
O=C(c1ccccc1SCc1ccc(F)cc1)N1CCOCC1 | -3.5* | -3 | 0.22 | 1 | 26 | -7 | 0.015 | u | 0.024* | 0.0068 | 0.014* | 0.0098

Screens from PubChem BioAssay.
